Experimental data of several laboratories.
Protocols differ between the studies behind these lines.
Target: Serine/threonine-protein kinase PAK 2 (PAK2, Homo sapiens, UniProt Q13177)

Structure (SMILES) | assay | conditions | remaining binding [%]
COc1ncc2cc3ccccc3nc2c1C#N | cell-free assay, competition with immobilised ligand | 5 µM | 85
O=C(c1ccc(Nc2ncc(Cl)c(-c3ccc(Cl)s3)n2)cc1)N1CCC(N2CCCC2)CC1 | binding, competition with immobilised ligand | 1 µM | 49
CCCCN(CCCC)C(=O)CN1C[C@@H](c2cc(OC)c3c(c2)OCO3)[C@H](C(=O)O)[C@H]1CC(C)(C)CCC | cell-free assay, competition with immobilised ligand | 1 µM | 83.5
CC1CCCN1c1nccc(-c2cnn3ncccc23)n1 (stereo not drawn) | binding | 1 µM | 100
CNC(=O)c1ccc(Nc2ncc(C(F)(F)F)c(NCc3nccnc3N(C)S(C)(=O)=O)n2)cc1 | cell-free assay, competition with immobilised ligand | 0.1 µM | 72
N[C@@H]1CCN(c2nccc(-c3cnn4ncccc34)n2)C1 | binding | 1 µM | 100
O=C(NCCCN1CCOCC1)c1ccc(Nc2ncc(Cl)c(-c3ccc(Cl)s3)n2)cc1 | binding, competition with immobilised ligand | 1 µM | 90
CC(C)(C)c1ccc(-c2nc(CBr)nn2-c2cccc(O)c2)cc1 | cell-free assay, competition with immobilised ligand | 10 µM | 100
CNC(=O)[C@@H]1CC[C@@H](n2c(-c3ccc4cnccc4c3)nc3ccc(C(=O)NCc4cccc(C(N)=O)c4)cc32)C1 | binding, competition with immobilised ligand | 1 µM | 96
CN(C(=O)c1ccccc1)c1cc(N(C)c2ccc3c(c2)CCc2ccc(C(=O)NCCN4CCOCC4)cc2C3=O)ccc1F | cell-free assay, competition with immobilised ligand | 1 µM | 63
C[C@H]1CCN(c2nccc(-c3cnn4ncccc34)n2)C1 | binding | 1 µM | 59
CCS(=O)(=O)c1cc2cc(C[C@@](O)(CC(C)(C)c3ccc(F)cc3C(N)=O)C(F)(F)F)[nH]c2cn1 | cell-free assay, competition with immobilised ligand | 1 µM | 94
Cc1cnn2ncc(-c3ccnc(N(C)C)n3)c2c1 | binding | 1 µM | 96
C[C@@H]1CN(c2ccc3ncc(-c4ccc5[nH]nc(C6CC6)c5c4)n3n2)C[C@H](C)O1 | binding, competition with immobilised ligand | 0.5 µM | 55
O=C(NCC1CCOCC1)c1n[nH]cc1NC(=O)c1c(F)cccc1F | binding, competition with immobilised ligand | 1 µM | 60
O=C(c1ccc(Nc2nccc(-c3cc4ccccc4s3)n2)cc1)N1CCC(N2CCCC2)CC1 | binding, competition with immobilised ligand | 1 µM | 69
CNCc1ccccc1-c1csc([C@@H](C)Nc2nc(C)nc3cc(OC)c(OC)cc23)c1 | cell-free assay, competition with immobilised ligand | 1 µM | 88
C[C@@H](c1ccc(-n2cnc3c(N)ncnc32)cc1)N1CCc2nn(C)c(Cc3ccccc3)c2C1=O | binding, competition with immobilised ligand | 0.1 µM | 61
N#Cc1ccccc1CSc1nnc2c(n1)[nH]c1ccccc12 | binding, competition with immobilised ligand | 10 µM | 88
COc1cnc(Nc2cccc(S(N)(=O)=O)c2)nc1N1CCN(c2ccccc2)C(=O)C1 | binding, competition with immobilised ligand | 1 µM | 83
COc1cc(-c2cn(C3CCc4c(F)cccc4N(CC(F)(F)F)C3=O)nn2)ccc1-n1cnc(C)c1 (stereo not drawn) | cell-free assay, competition with immobilised ligand | 1 µM | 91
c1cnn2ncc(-c3ccnc(N4CCC45COC5)n3)c2c1 | binding | 1 µM | 70
C[C@@H](c1cccc(C#N)c1)n1cc(Cl)cc(C(N)=O)c1=N | cell-free assay, competition with immobilised ligand | 1 µM | 96
CN(C)c1nccc(-c2cnn3ncccc23)n1 | binding | 1 µM | 64
